# Results: ChEMBL document CHEMBL1250501, “Anti-tubercular agents. Part 5: synthesis and biological evaluation of benzothiadiazine 1,1-dioxide based congeners” (Eur J Med Chem, 2010)
# Active and inactive are the calls of the source. The rule behind the calls is not given here.
# Key:
# Escherichia coli [1] = test: Antibacterial activity against Escherichia coli at 50 ug/ml after 18 hrs by cup plate method; assay type: functional; conditions: for zone of inhibition at 50 µg/mL: read-out: DIZ
# Outline: (§1)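 Agar well diffusion on Mueller-Hinton agar. Inoculum was adjusted to a 0.5 McFarland standard (about […] × 10⁸ CFU/mL) and swabbed over the plate three times, rotating about 60° each time, then the rim was swabbed. Compounds in DMSO went into duplicate 6 mm wells. Plates were incubated at 37 °C for 18 h and inhibition zone diameter read to the nearest mm. DMSO negative control; streptomycin and ciprofloxacin positive controls.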
# Klebsiella pneumoniae [2] = test: Antibacterial activity against Klebsiella pneumoniae at 50 ug/ml after 18 hrs by cup plate method; assay type: functional; conditions: for zone of inhibition at 50 µg/mL: read-out: DIZ; outline: as §1
# Pseudomonas aeruginosa [3] = test: Antibacterial activity against Pseudomonas aeruginosa at 50 ug/ml after 18 hrs by cup plate method; assay type: functional; conditions: for zone of inhibition at 50 µg/mL: read-out: DIZ; outline: as §1
# Escherichia coli [4] = test: Antibacterial activity against Escherichia coli at 100 ug/ml after 18 hrs by cup plate method; assay type: functional; conditions: read-out: DIZ; outline: as §1
# Staphylococcus aureus [5] = test: Antibacterial activity against Staphylococcus aureus at 100 ug/ml after 18 hrs by cup plate method; assay type: functional; conditions: read-out: DIZ; outline: as §1
# Bacillus subtilis [6] = test: Antibacterial activity against Bacillus subtilis at 50 ug/ml after 18 hrs by cup plate method; assay type: functional; outline: as §1
# [7] = system: Mycobacterium tuberculosis; test: Antimycobacterial activity against Mycobacterium tuberculosis H37Rv after 3 to 4 weeks by broth microdilution assay; assay type: functional
# Outline: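 MIC by broth microdilution on compounds active in a single-concentration primary screen. Plates incubated 3–4 weeks at 37 °C in a CO₂ incubator. Wells read visually for absence of growth turbidity.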
# [8] = system: Staphylococcus epidermidis; test: Antibacterial activity against Staphylococcus epidermidis at 50 ug/ml after 18 hrs by cup plate method; assay type: functional; conditions: read-out: DIZ; outline: as §1
# Staphylococcus aureus [9] = test: Antibacterial activity against Staphylococcus aureus at 50 ug/ml after 18 hrs by cup plate method; assay type: functional; conditions: read-out: DIZ; outline: as §1
# Pseudomonas aeruginosa [10] = test: Antibacterial activity against Pseudomonas aeruginosa at 100 ug/ml after 18 hrs by cup plate method; assay type: functional; conditions: read-out: DIZ; outline: as §1
# Candida albicans [11] = test: Antifungal activity against Candida albicans MTCC 227 at 100 ug/ml after 48 hrs by cup plate method; assay type: functional; conditions: MTCC 227, 48 h, read-out: IZ
# Outline: (§2)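 Agar well (cup plate) diffusion on potato dextrose agar 39 g/L, with compounds dissolved in DMSO. Plates were incubated at 28 ± 2 °C for 48 h and inhibition zones measured to the nearest mm. Three replicates per treatment. Amphotericin B positive control; solvent control included.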
# [12] = system: Staphylococcus epidermidis; test: Antibacterial activity against Staphylococcus epidermidis at 100 ug/ml after 18 hrs by cup plate method; assay type: functional; conditions: read-out: DIZ; outline: as §1
# Bacillus subtilis [13] = test: Antibacterial activity against Bacillus subtilis at 100 ug/ml after 18 hrs by cup plate method; assay type: functional; conditions: read-out: DIZ; outline: as §1
# Klebsiella pneumoniae [14] = test: Antibacterial activity against Klebsiella pneumoniae at 100 ug/ml after 18 hrs by cup plate method; assay type: functional; conditions: read-out: DIZ; outline: as §1
# Candida albicans [15] = test: Antifungal activity against Candida albicans MTCC 227 at 50 ug/ml after 48 hrs by cup plate method; assay type: functional
# Outline: (§3)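 Agar well (cup plate) diffusion on potato dextrose agar 39 g/L. Compounds dissolved in DMSO and loaded into 6 mm wells. Incubated at 28 ± 2 °C for 48 h. Inhibition zone diameter measured to the nearest millimetre, three replicates per treatment. DMSO solvent as negative control, amphotericin B as positive control.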
# Aspergillus niger [16] = test: Antifungal activity against Aspergillus niger at 100 ug/ml after 48 hrs by cup plate method; assay type: functional; outline: as §2
# Aspergillus sp. [17] = test: Antifungal activity against Aspergillus sp. at 100 ug/ml after 48 hrs by cup plate method; assay type: functional; outline: as §2
# Candida albicans [18] = test: Antifungal activity against Candida albicans MTCC 227 at 25 ug/ml after 48 hrs by cup plate method; assay type: functional; outline: as §3
# Klebsiella pneumoniae [19] = test: Antibacterial activity against Klebsiella pneumoniae at 75 ug/ml after 18 hrs by cup plate method; assay type: functional; conditions: read-out: DIZ; outline: as §1
# Aspergillus sp. [20] = test: Antifungal activity against Aspergillus sp. at 25 ug/ml after 48 hrs by cup plate method; assay type: functional; outline: as §2
# Klebsiella pneumoniae [21] = test: Antibacterial activity against Klebsiella pneumoniae at 10 ug/ml after 18 hrs by cup plate method; assay type: functional; outline: as §1
# Aspergillus niger [22] = test: Antifungal activity against Aspergillus niger at 25 ug/ml after 48 hrs by cup plate method; assay type: functional, organism-based; outline: as §2
# Bacillus subtilis [23] = test: Antibacterial activity against Bacillus subtilis at 10 ug/ml after 18 hrs by cup plate method; assay type: functional; conditions: read-out: DIZ; outline: as §1
# Pseudomonas aeruginosa [24] = test: Antibacterial activity against Pseudomonas aeruginosa at 75 ug/ml after 18 hrs by cup plate method; assay type: functional; conditions: read-out: DIZ; outline: as §1
# [25] = system: Staphylococcus epidermidis; test: Antibacterial activity against Staphylococcus epidermidis at 25 ug/ml after 18 hrs by cup plate method; assay type: functional; conditions: read-out: DIZ; outline: as §1
# Escherichia coli [26] = test: Antibacterial activity against Escherichia coli at 75 ug/ml after 18 hrs by cup plate method; assay type: functional; conditions: read-out: DIZ; outline: as §1
# [27] = system: Staphylococcus epidermidis; test: Antibacterial activity against Staphylococcus epidermidis at 10 ug/ml after 18 hrs by cup plate method; assay type: functional; conditions: read-out: DIZ; outline: as §1
# Aspergillus sp. [28] = test: Antifungal activity against Aspergillus sp. at 75 ug/ml after 48 hrs by cup plate method; assay type: functional; outline: as §2
# Staphylococcus aureus [29] = test: Antibacterial activity against Staphylococcus aureus at 10 ug/ml after 18 hrs by cup plate method; assay type: functional; outline: as §1
# [30] = system: Staphylococcus epidermidis; test: Antibacterial activity against Staphylococcus epidermidis at 75 ug/ml after 18 hrs by cup plate method; assay type: functional; conditions: read-out: DIZ; outline: as §1
# Pseudomonas aeruginosa [31] = test: Antibacterial activity against Pseudomonas aeruginosa at 25 ug/ml after 18 hrs by cup plate method; assay type: functional; conditions: read-out: DIZ; outline: as §1
# Aspergillus niger [32] = test: Antifungal activity against Aspergillus niger at 50 ug/ml after 48 hrs by cup plate method; assay type: functional, organism-based; outline: as §2
# Aspergillus sp. [33] = test: Antifungal activity against Aspergillus sp. at 50 ug/ml after 48 hrs by cup plate method; assay type: functional; outline: as §2
# Staphylococcus aureus [34] = test: Antibacterial activity against Staphylococcus aureus at 25 ug/ml after 18 hrs by cup plate method; assay type: functional; conditions: read-out: DIZ; outline: as §1
# Pseudomonas aeruginosa [35] = test: Antibacterial activity against Pseudomonas aeruginosa at 10 ug/ml after 18 hrs by cup plate method; assay type: functional; outline: as §1
# Aspergillus niger [36] = test: Antifungal activity against Aspergillus niger at 75 ug/ml after 48 hrs by cup plate method; assay type: functional; outline: as §2
# Klebsiella pneumoniae [37] = test: Antibacterial activity against Klebsiella pneumoniae at 25 ug/ml after 18 hrs by cup plate method; assay type: functional; conditions: read-out: DIZ; outline: as §1
# Staphylococcus aureus [38] = test: Antibacterial activity against Staphylococcus aureus at 75 ug/ml after 18 hrs by cup plate method; assay type: functional; conditions: read-out: DIZ; outline: as §1
# Candida albicans [39] = test: Antifungal activity against Candida albicans MTCC 227 at 75 ug/ml after 48 hrs by cup plate method; assay type: functional; conditions: MTCC 227, 48 h, read-out: IZ; outline: as §3
smiles,measurement,setting,value
CN1C(N2CCN(Cc3ccc([N+](=O)[O-])s3)CC2)=NS(=O)(=O)c2ccccc21,diameter of the inhibition zone (DIZ),Escherichia coli [1],inactive
same,diameter of the inhibition zone (DIZ),Klebsiella pneumoniae [2],inactive
same,diameter of the inhibition zone (DIZ),Pseudomonas aeruginosa [3],inactive
same,zone of inhibition at 100 µg/mL,Escherichia coli [4],16 mm
same,zone of inhibition at 100 µg/mL,Staphylococcus aureus [5],12 mm
same,diameter of the inhibition zone (DIZ),Bacillus subtilis [6],inactive
same,MIC,[7],> 16 µg/mL
same,zone of inhibition at 50 µg/mL,[8],14 mm
same,zone of inhibition at 50 µg/mL,Staphylococcus aureus [9],10 mm
same,zone of inhibition at 100 µg/mL,Pseudomonas aeruginosa [10],13 mm
same,zone of inhibition at 100 µg/mL,Candida albicans [11],17 mm
same,zone of inhibition at 100 µg/mL,[12],16 mm
same,zone of inhibition at 100 µg/mL,Bacillus subtilis [13],18 mm
same,zone of inhibition at 100 µg/mL,Klebsiella pneumoniae [14],12 mm
same,inhibition zone (IZ),Candida albicans [15],inactive
CN[C@@H]1[C@H](O[C@H]2[C@H](O[C@H]3[C@H](O)[C@@H](O)[C@H](N=C(N)N)[C@@H](O)[C@@H]3N=C(N)N)O[C@@H](C)[C@]2(O)C=O)O[C@@H](CO)[C@H](O)[C@H]1O [STREPTOMYCIN],zone of inhibition at 50 µg/mL,Escherichia coli [1],21 mm
same,zone of inhibition at 50 µg/mL,Klebsiella pneumoniae [2],22 mm
same,zone of inhibition at 50 µg/mL,Pseudomonas aeruginosa [3],29 mm
same,zone of inhibition at 50 µg/mL,Bacillus subtilis [6]; read-out: DIZ,17 mm
same,zone of inhibition at 50 µg/mL,[8],18 mm
same,zone of inhibition at 50 µg/mL,Staphylococcus aureus [9],22 mm
same,inhibition zone (IZ),Candida albicans [15],inactive
CN1C(N2CCN(Cc3ccc([N+](=O)[O-])o3)CC2)=NS(=O)(=O)c2ccccc21,zone of inhibition at 50 µg/mL,Escherichia coli [1],15 mm
same,inhibition zone (IZ),Aspergillus niger [16],inactive
same,inhibition zone (IZ),Aspergillus sp. [17],inactive
same,inhibition zone (IZ),Candida albicans [18],inactive
same,zone of inhibition at 50 µg/mL,Klebsiella pneumoniae [2],10 mm
same,zone of inhibition at 75 µg/mL,Klebsiella pneumoniae [19],17 mm
same,inhibition zone (IZ),Aspergillus sp. [20],inactive
same,diameter of the inhibition zone (DIZ),Klebsiella pneumoniae [21],inactive
same,inhibition zone (IZ),Aspergillus niger [22],inactive
same,zone of inhibition at 50 µg/mL,Pseudomonas aeruginosa [3],10 mm
same,zone of inhibition at 100 µg/mL,Escherichia coli [4],26 mm
same,zone of inhibition at 100 µg/mL,Staphylococcus aureus [5],17 mm
same,zone of inhibition at 10 µg/mL,Bacillus subtilis [23],9 mm
same,diameter of the inhibition zone (DIZ),Bacillus subtilis [6],inactive
same,zone of inhibition at 75 µg/mL,Pseudomonas aeruginosa [24],17 mm
same,MIC,[7],8 µg/mL
same,zone of inhibition at 25 µg/mL,[25],13 mm
same,zone of inhibition at 75 µg/mL,Escherichia coli [26],29 mm
same,zone of inhibition at 50 µg/mL,[8],15 mm
same,zone of inhibition at 10 µg/mL,[27],10 mm
same,zone of inhibition at 50 µg/mL,Staphylococcus aureus [9],14 mm
same,zone of inhibition at 100 µg/mL,Pseudomonas aeruginosa [10],17 mm
same,inhibition zone (IZ),Aspergillus sp. [28],inactive
same,zone of inhibition at 100 µg/mL,Candida albicans [11],18 mm
same,diameter of the inhibition zone (DIZ),Staphylococcus aureus [29],inactive
same,zone of inhibition at 75 µg/mL,[30],18 mm
same,zone of inhibition at 25 µg/mL,Pseudomonas aeruginosa [31],12 mm
same,inhibition zone (IZ),Aspergillus niger [32],inactive
same,zone of inhibition at 100 µg/mL,[12],24 mm
same,zone of inhibition at 100 µg/mL,Bacillus subtilis [13],23 mm
same,inhibition zone (IZ),Aspergillus sp. [33],inactive
same,zone of inhibition at 25 µg/mL,Staphylococcus aureus [34],10 mm
same,diameter of the inhibition zone (DIZ),Pseudomonas aeruginosa [35],inactive
same,inhibition zone (IZ),Aspergillus niger [36],inactive
same,zone of inhibition at 25 µg/mL,Klebsiella pneumoniae [37],12 mm
same,zone of inhibition at 100 µg/mL,Klebsiella pneumoniae [14],19 mm
same,zone of inhibition at 50 µg/mL,"Candida albicans [15]; MTCC 227, 48 h, read-out: IZ",11 mm
same,zone of inhibition at 75 µg/mL,Staphylococcus aureus [38],17 mm
same,zone of inhibition at 75 µg/mL,Candida albicans [39],14 mm
